Experimental data: ChEMBL document CHEMBL4513216, “Probing the Open Global Health Chemical Diversity Library for Multistage-Active Starting Points for Next-Generation Antimalarials” (ACS Infect Dis, 2020)

Assay: Toxicity liver stage against HepG2, at 10uM
Type: cell-based
Design: test concentration 10 uM, cell line HepG2-A16-CD81EGFP
Conditions: human, HepG2-A16-CD81EGFP cells; read-out: INHIBITION
Summary of the method: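 Uninfected HepG2-A16-CD81EGFP cells, 3 × 10^3 per well, 1536-well, plated on prespotted compound at 10 μM final, parasite-free screening media added to match infected plates; puromycin 10 μM positive, DMSO 0.5% negative; run in parallel with 48 h PbLuc assay at 37 °C, 5% CO2; viability by CellTiter-Glo luminescence, normalized to controls.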

| Structure (SMILES) | cytotoxicity at 10 µM [%] |
| --- | --- |
| COc1ccc(O[C@H]2COCCN(Cc3c[nH]c4ccccc34)C2)cc1 | 1.82 |
| C[C@@H](NC(=O)c1cnccn1)c1c(-c2ccc(F)cc2)noc1C(=O)O | 1.02 |
| Cc1ccn(CCC(=O)NCc2ccco2)n1 | 5.94 |
| CN1C[C@H](O)[C@]2(CCN(Cc3ccc(OC(F)(F)F)cc3)C2)S1(=O)=O | -5.57 |
| COc1ccccc1C(=O)N1CC(=O)N(CC(C)C)CC(O)C1 (stereo unspecified) | 4.37 |
| O=C(Nc1nc2c(s1)CN(S(=O)(=O)C1CC1)CC2)c1cccc(Cl)c1 | 1.55 |
| O=c1ccc2c([nH]1)CCN(S(=O)(=O)c1ccc3c(c1)OCCO3)C2 | -3.06 |
| CCOCC(=O)NCc1cc(C2CC2)n(C2CCCC2)n1 | -0.165 |
| C[C@@H]1CN(C(=O)Cc2ccsc2)C[C@]12CCN(CCN(C)C)C2=O | -1.1 |
| CCN1CCOCC2(CCCN(C(=O)c3cccc(O)c3)C2)C1 (stereo unspecified) | 0.14 |
| Cc1nnc([C@@H]2C[C@H]3CN(C(=O)C4CC4)C[C@H]3O2)[nH]1 | 19.8 |
| Cc1cnc(C(=O)N2C[C@H]3CCCC(OCc4cccnc4)[C@H]3C2)cn1 (stereo partly specified) | 3.51 |
| Cc1csc(CN2CC[C@H]3C[C@H](c4ccncn4)O[C@@H]3C2)n1 | -148 |
| Cn1cc(C(=O)Nc2ccc3c(c2)CN(C(=O)c2ccco2)CC3)nn1 | 0.0452 |
| O=C(NCCn1ccc(-c2ccncc2)n1)c1ccncc1 | -19.1 |
| CCCNC(=O)c1c(-n2cnnn2)sc2c1CCC2 | 4.05 |
| Cc1occc1C(=O)N1CCc2ncnc(-c3cnn(C)c3)c2CC1 | -4.77 |
| O=C(C1CCOCC1)N1CCc2ncnc(-c3ccc(F)cc3)c2CC1 | -6.28 |
| c1ccc2c3c([nH]c2c1)C(c1nn[nH]n1)CCC3 (stereo unspecified) | -7.23 |
| COc1nsc2nc(C3CCCN3C(C)=O)ccc12 (stereo unspecified) | 6.78 |
| CNC(=O)CCc1cc(C)nc(C2CCCCN2)n1 (stereo unspecified) | -9.83 |

| Structure (SMILES) | cytotoxicity at 10 µM [%] |
| --- | --- |
| C[C@]1(O)CCN(Cc2nccs2)C[C@@H]1Oc1cccc(F)c1 | -0.779 |
| Cc1cc2cc(C(=O)N[C@@H]3CC[C@@H](N4CCCC4)[C@@H]3O)ccc2o1 | -4.72 |
| CN(C)C(=O)C1(CCCc2ccncc2)CCCN1 (stereo unspecified) | 0.59 |
| O=C(c1cccc(O)c1)N1CCN(Cc2nnc(C3CCC3)o2)CC1 | -8.52 |
| NS(=O)(=O)c1ccc(N2CCN(CCCc3cn[nH]c3)CC2)cc1 | -145 |
| CSc1ccc(NCC(=O)NCC(=O)N2CCCC2)cc1F | 2.63 |
| O=C1NCCCN1Cc1nc(-c2ccc(N3CCCCC3)cc2)no1 | 3.24 |
| CNC(=O)c1cccnc1NCc1ccc(-n2cccn2)cc1 | 14.1 |
| COCCOCC(=O)NCc1ccc(N(C)C)nc1 | 8.87 |
| CSCC(=O)N(Cc1ccccn1)Cc1ccccc1C | 7.79 |
| c1cc(CNCc2ccnc(N3CCOCC3)c2)c2c(c1)OCCCO2 | 7.82 |
| CC(=O)N1CCN(CCNS(=O)(=O)c2cc(F)cc(F)c2)CC1 | 7.24 |
| CCn1cnnc1CNC(=O)C1COc2ccc(Cl)cc2C1 (stereo unspecified) | -0.845 |
| O=C(NCCC1CCN(CC(F)(F)F)CC1)C1CCOC1 (stereo unspecified) | 5.69 |
| COCC(O)CN(C)c1ccnc2ccc(Cl)cc12 (stereo unspecified) | -5.93 |
| Cc1cnn(CCNCc2csc(COc3ccccc3)n2)c1 | 1.77 |
| Cc1nn(C)c(C)c1NC(=O)CN1CCCC1c1noc(C2CC2)n1 (stereo unspecified) | -12.1 |
| Cn1cc(CN2CC[C@@H](O)[C@@H]2Cc2ccccc2)cn1 | -71.2 |
| COCC(Nc1ncnc2sc(C(=O)O)c(C)c12)c1ccnn1C (stereo unspecified) | -18.7 |
| CN(CC(O)CO)c1nc(-c2cccnc2)nc2c1CCNC2 (stereo unspecified) | -0.0186 |
| CNC(=O)C1CCN(c2cc(C3CCNCC3)nc(C)n2)C1 (stereo unspecified) | -6.43 |

| Structure (SMILES) | cytotoxicity at 10 µM [%] |
| --- | --- |
| CCn1c(C)nnc1SCCNc1nc(C)nc2ncccc12 | 0.194 |
| CCc1nc(C)c(C2CC(=O)Nc3c2c(-c2cccnc2)nn3C)[nH]1 (stereo unspecified) | -8.13 |
| COc1ccc(NC(=O)Cn2nc(C)c(C)cc2=O)c(OC)c1 | -3.62 |
| Cc1ccccc1S(=O)(=O)N1CCCCC1c1ccn[nH]1 (stereo unspecified) | 12.1 |
| Cc1ccccc1C(C)N(C)Cc1nc2c(cnn2C)c(=O)[nH]1 (stereo unspecified) | -6.69 |
| O=C1CCCc2[nH]c(=O)c(C(=O)N(Cc3ccsc3)C3CC3)cc21 | -10.8 |
| CC(C)C(C(=O)N1CCCN(c2cccnn2)CC1)n1cncn1 (stereo unspecified) | -20.7 |
| Cc1cnn(CC2CCCCN2Cc2c(C)noc2C)c1 (stereo unspecified) | -11.2 |
| COc1cc(C)nc(N2CCN(C(=O)COC3CCCC3)CC2)n1 | -3.78 |
| Cc1cc(C(=O)NCc2cccnc2N(C)C)c(C)o1 | -9.51 |
| O=C(c1ccc(-n2cccn2)nc1)N1CCCC(n2cccn2)C1 (stereo unspecified) | -4.75 |
| Cc1cnn(CC2CCCN2Cc2nc3ccccc3c(=O)[nH]2)c1 (stereo unspecified) | -4.82 |
| Cc1nc(C)n(C2CCCN(C(=O)c3c(C)nn4cccnc34)C2)n1 (stereo unspecified) | -29.2 |
| Cc1ccc(C(=O)N2CCCC(CNS(C)(=O)=O)C2)o1 (stereo unspecified) | -16 |
| COc1c(C)cnc(CN(C)C(=O)c2ccccc2O)c1C | -14.3 |
| CCN1CCN(C2CCN(Cc3nc(-c4ccoc4)no3)CC2)C1=O | -7.39 |
| CC(Cn1cccn1)NCc1nc(-c2cccc(Cl)c2)no1 (stereo unspecified) | -9.21 |
| O=C(CN1CCOC(Cn2cccn2)C1)NCc1cccs1 (stereo unspecified) | -6.88 |
| Cc1nnc2n1CCN(Cc1csc(Cc3ccccc3)n1)C2 | -9.41 |
| O=C(c1ccc(C(F)(F)F)nc1)N1CCCC(n2cncn2)C1 (stereo unspecified) | -10.6 |
| COc1ccc(OC)c(CCNC(=O)NC(C)Cn2ccnc2)c1 (stereo unspecified) | -1.06 |

| Structure (SMILES) | cytotoxicity at 10 µM [%] |
| --- | --- |
| Cc1cnn(CCNCC(O)COc2ccc(C#N)cc2)c1 (stereo unspecified) | -11.9 |
| CCCc1nc(CN2CCCC2Cn2cncn2)cs1 (stereo unspecified) | -9.39 |
| CC(C)C(=O)N1CCN(C(=O)CCc2nnc(-c3ccccc3)o2)CC1 | -4.66 |
| CCc1nnc(CNCC2CCN(CC(O)c3ccccc3)CC2)o1 (stereo unspecified) | -1.49 |
| O=C(CCc1ccc(Br)cc1F)NS(=O)(=O)c1ccc2c(c1)OCCO2 | 2.48 |
| CCc1nccn1C1CCCN(C(=O)c2cn3cccnc3n2)C1 (stereo unspecified) | 92.6 |
| CC(C)OCCN(C)C(C)c1cccc(S(N)(=O)=O)c1 (stereo unspecified) | -8.6 |
| Cc1ccsc1CN(C)Cc1nc2c(cnn2C)c(=O)[nH]1 | -0.575 |
| CN(CC(=O)NC(Cc1ccsc1)c1cccnc1)Cc1ccccn1 (stereo unspecified) | 3.9 |
| CC(C)[C@H](N)C(=O)N1CCCC(C2=Nc3ccccc3S(=O)(=O)N2)C1 (stereo partly specified) | 7.96 |
| CCn1ncc2c1C(COCC1CC1)CN(C(=O)c1ccncn1)C2 (stereo unspecified) | -74.8 |
| COCC(=O)N1CCC2(CC1)COCCN2Cc1ccc(F)cc1 | -73.4 |
| O=C(Cc1cccc(F)c1)N1CCn2cc(Cn3cccn3)nc2C1 | -84.3 |
| O=C(NCc1cn2c(n1)CN(Cc1cccnc1)CC2)C1CCC1 | 6.76 |
| COc1ccccc1C(=O)N1CCCC1c1ncc2c(n1)CCNC2 (stereo unspecified) | -12.3 |
| CN(C)c1ncc(-c2cc(C(=O)NCCO)n(CC3CC3)c2)cn1 | -3.53 |
| CS(=O)(=O)N1CCC[C@]2(C[C@@H](Oc3ncccc3F)CO2)C1 | 4.09 |
| NCc1ccc(Oc2ccc(F)c(F)c2)cc1C(F)(F)F | -0.587 |
